# mABHD4 FP – ABHD4 (mouse) inhibition, primary FP screen | Q8VD66 | purified mABHD4, FP-Rh probe fluorescence polarization | inhibition, % at 8.92 µM | 370,000 tested, 0.54% active | AID 720543;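 active = inhibition exceeding the mean over every tested compound plus 3 SD, cut at about 30% in these data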
#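 Material: mouse ABHD4 enzyme, wild type; Benchmarks: S159A mutant high control, sample median low control; Buffer or medium: HEPES pH 7.0, NaCl, Pluronic buffer; Signal: fluorescence polarization; Read-out: percent inhibition of probe binding, normalized to plate controls; Timing: pre-incubation 45 min, probe exposure 60 min, at 25 °C; Dosing: 8.92 µM, single dose.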
# SIAE primary – blocks human sialic acid acetylesterase; AID 1053197; SIAE FP-Rh probe binding, fluorescence polarization; inhibition, % at 9.66 µM; 370,000 tested, 0.69% active;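 active = inhibition above a cutoff: mean of compounds within the control limits plus 3 SD of those, cut at about 17% in these data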
# Target sequence (Q9HAT2 whole entry, looked up): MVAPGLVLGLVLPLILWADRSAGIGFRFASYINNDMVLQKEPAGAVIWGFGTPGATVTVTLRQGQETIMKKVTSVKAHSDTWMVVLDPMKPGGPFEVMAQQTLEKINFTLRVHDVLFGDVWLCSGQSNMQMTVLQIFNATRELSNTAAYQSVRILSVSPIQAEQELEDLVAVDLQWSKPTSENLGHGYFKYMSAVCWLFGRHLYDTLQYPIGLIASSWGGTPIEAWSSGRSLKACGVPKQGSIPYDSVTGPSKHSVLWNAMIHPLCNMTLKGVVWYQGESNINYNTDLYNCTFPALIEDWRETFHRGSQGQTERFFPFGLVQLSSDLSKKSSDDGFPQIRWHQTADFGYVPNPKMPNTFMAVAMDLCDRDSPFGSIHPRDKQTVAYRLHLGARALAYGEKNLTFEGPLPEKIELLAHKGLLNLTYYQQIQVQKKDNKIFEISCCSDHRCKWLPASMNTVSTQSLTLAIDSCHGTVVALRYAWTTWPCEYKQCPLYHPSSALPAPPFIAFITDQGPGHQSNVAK
# TCR-CD3 inh – human TCR-CD3 binding inhibition; TAMRA-labeled TCR probe fluorescence, biochemical; inhibition, % at 9.4 µM; 360,000 tested, 0.37% active; AID 651800;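 note: recombinant mutant TCR 2C K166C tagged with TAMRA read by polarization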
# HTRA1 inhibitor – HTRA1 (human) protease inhibition; Q92743; recombinant HTRA1, FP-rhodamine activity-based probe, fluorescence polarization; inhibition, % at 5.96 µM; 340,000 tested, 0.5% active; in the data active = inhibition above about 36%
# PRMT1 FP inh – inhibitors of human PRMT1; Q99873; recombinant PRMT1, activity-based probe fluorescence polarization; inhibition, % at 2.79 µM; 370,000 tested, 1.3% active; AID 652257;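 active = inhibition above about 21% made by adding two undisclosed values, limit read from the data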
# HTRA1 inh conf – HTRA1 (human) inhibition, confirmation | 1,600 tested, 66% active | inhibition, % at 5.96 µM | shares compounds with HTRA1 inhibitor | AID 540248 | recombinant HTRA1, FP-rhodamine activity-based probe, fluorescence polarization;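 active = mean inhibition over three repeats above a set limit taken from the earlier primary screen, cut at about 37% in these data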;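 note: inhibitors block probe binding so polarization drops and inhibition rises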
# BSA probe FL – counter-screen for TCR-CD3 interaction inhibitors: BSA probe | 1,200 tested, 10% active | inhibition, % at 9.4 µM | shares compounds with TCR-CD3 inh | TAMRA-labeled BSA probe fluorescence counterscreen | AID 652035; in the data active = inhibition above about 23%
# TCR-CD3 conf – confirmation of human TCR-CD3 interaction inhibitors. inhibition, % at 9.4 µM. TAMRA-labeled TCR probe fluorescence binding assay. 1,200 tested, 48% active. shares compounds with TCR-CD3 inh
# ABHD4 confirm – ABHD4 (mouse) inhibition, FP confirmation. inhibition, % at 8.92 µM. purified mABHD4, FP-Rh probe fluorescence polarization. shares compounds with mABHD4 FP. AID 720658. 1,800 tested, 55% active;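 active = mean inhibition across replicates above the hit cutoff set in the primary screen, cut at about 30% in these data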
# SIAE confirm – human SIAE inhibition, confirmation; shares compounds with SIAE primary; SIAE FP-Rh activity-based probe, fluorescence polarization; inhibition, % at 9.66 µM; 2,300 tested, 13% active; AID 1117263;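 active = mean inhibition of the replicates above the hit cutoff set in the primary screen, cut at about 17% in these data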;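 note: inhibitors lower polarization as more probe stays unbound to SIAE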
# A number is an active result; 0 = inactive; - = no result given. This is a sample that favours compounds with a hit; in the whole collection about 2.7% have one here. Cut-off read from the data, not from the text of the source, unless noted: active = inhibition above about 19%; inactive = the rest.
SMILES,mABHD4 FP,SIAE primary,TCR-CD3 inh,HTRA1 inhibitor,PRMT1 FP inh,HTRA1 inh conf,SIAE confirm,others
CC(C)Oc1ccc(S(=O)(=O)N2CCOCC2)cc1NC(=O)c1ccc(N2CCCC2=O)cc1,0,0,0,0,0,-,-,
O=C(Nc1ccc(O)cc1)C1CC=CCC1 (centres undefined),0,23,0,48,0,42,0,
CC(=O)NC(c1ccc2ccccc2c1)c1ccc2cccnc2c1O (centres undefined),0,27,0,52,0,68,27,
O=C(CNC(=O)c1ccccc1)NCC(=O)OCC(=O)c1ccc(F)cc1,0,0,0,0,0,-,-,
COc1ccc2ccccc2c1C=Nn1c(-c2n[nH]c3c2CCC3)n[nH]c1=S,0,0,-,-,0,-,-,
Cc1ccc(S(=O)(=O)N2C[C@H]3C(=O)C[C@@H](c4ccccc4)N(S(=O)(=O)c4ccc(C)cc4)[C@H]3C[C@H]2c2ccccc2Cl)cc1,0,0,0,-,0,-,-,
CCCCOc1ccc(C(=O)n2ccc3ccc(-c4ccc5ccn(Cc6ccccc6)c5c4)cc32)cc1,0,0,-,-,0,-,-,
CC(=O)c1ccc(NC(=O)N2CCN(c3cccc(Cl)c3)CC2)cc1,0,0,0,0,0,-,-,
Cc1ccc(NC(=O)CSc2ncn(-c3ccccc3)n2)cc1C,0,0,0,0,0,-,-,
Cn1cc(/C=N/NC(=O)c2cc3cc(Br)ccc3o2)c2ccccc21,0,0,0,-,0,-,-,
Cc1cc(C)n2cc(CSCc3ccco3)nc2n1,0,0,0,0,0,-,-,
O=C(O)c1ccc(-c2cccc(-c3nn4c(=O)cc(N5CCNCC5)nc4s3)c2)cc1,0,0,0,-,0,-,-,
CC(C)CN1C(=O)[C@]2(CC(=O)N(C)C2c2ccccc2)c2cc(-n3cc(CO)nn3)ccc21 (some centres undefined),0,0,-,-,0,-,-,
S=C(Nc1ccc(N2CCOCC2)cc1)Nc1ccc2nc(-c3ccco3)c(-c3ccco3)nc2c1,38,21,0,48,43,0,0,ABHD4 confirm=42
C/C(=N\NC(=O)c1cc(O)ccc1O)c1cccc(NC(=O)c2ccc(Cl)cc2)c1,57,26,46,44,0,0,0,BSA probe FL=0;TCR-CD3 conf=0;ABHD4 confirm=42
c1cc2c3c(cccc3c1)NC1(CCC3(CC1)Nc1cccc4cccc(c14)N3)N2,0,38,0,56,0,55,0,
C/C(CC(=O)N1CCCC1)=N\NC(=O)c1cc2ccccc2cc1O,36,17,0,48,0,0,0,ABHD4 confirm=0
O=C(O)/C=C\C(=O)Nc1ccc(N2CCN(c3ccc(Cl)cc3)CC2)cc1,33,28,21,44,0,0,0,BSA probe FL=0;TCR-CD3 conf=0;ABHD4 confirm=0
CN(C)c1ccc(NC(=O)Nc2nc(C(N)C3CCCCC3)cs2)cc1 (centres undefined),0,0,0,-,0,-,-,
Cc1cc(N2CCC(C)CC2)nc2ccccc12,0,0,-,-,0,-,-,
CC12CCC(=O)N1C(C(=O)Nc1cc(S(=O)(=O)N3CCCCCC3)ccc1OCC(F)(F)F)CS2 (centres undefined),0,0,0,0,0,-,-,
O=C(/C=C/c1ccccc1)N1CCOCC1,0,0,0,0,0,-,-,
c1ccc(CCCN2CCOCC2)cc1,0,0,0,0,0,-,-,
Nc1ccc(C(=O)N/N=C\c2cc(N=Nc3cccc4ccccc34)ccc2O)cc1,0,36,0,56,0,91,19,
O=C1CC(c2ccccc2)c2cc(O)ccc2O1 (centres undefined),0,0,0,0,0,-,-,
SMILES,mABHD4 FP,SIAE primary,TCR-CD3 inh,HTRA1 inhibitor,PRMT1 FP inh,HTRA1 inh conf,SIAE confirm,others
O=C(CSc1nnc(-c2ccccn2)o1)Nc1ccccc1,0,0,0,0,0,-,-,
CC(C)CN=Cc1c(O)c([N+](=O)[O-])cc2oc3c(c12)CCCC3,0,24,0,44,0,43,0,
O=C(O)/C=C\C(=O)Nc1ccc(N2CCN(c3ccc(Cl)c(Cl)c3)CC2)cc1,39,27,30,57,0,0,0,BSA probe FL=0;TCR-CD3 conf=0;ABHD4 confirm=0
COc1ccccc1C(NC(C)=O)c1cc(Cl)c2cccnc2c1O (centres undefined),0,22,0,49,0,71,0,
COc1ccc(N)c2c1C(=O)c1ccccc1C2=O,44,20,0,38,0,0,0,ABHD4 confirm=0
Cc1ccc(NC(=O)C2CCN(S(=O)(=O)c3ccc4c(c3)C(C)(C)C(=O)N4C)CC2)c(C)c1,0,0,0,0,0,-,-,
CCOc1ccc(C(=O)CSc2nnc(SCc3ccc(Cl)cc3)s2)cc1,0,0,-,-,0,-,-,
C[C@@H]1Cc2c(O)c(O)cc(O)c2C(=O)O1,-,-,-,0,-,-,-,
Cc1ccc(-n2c(O)c(/C=N/Nc3ccc(S(=O)(=O)N4CCOCC4)cc3[N+](=O)[O-])c3ccccc3c2=O)c(C)c1,0,21,0,48,0,156,0,
O=C(O)/C=C\C(=O)Nc1ccc(N2CCN(c3cccc(Cl)c3)CC2)cc1,42,26,21,52,0,40,0,BSA probe FL=0;TCR-CD3 conf=0;ABHD4 confirm=0
CCCCC(=O)NC(c1ccc(N(CC)CC)cc1)c1ccc2cccnc2c1O (centres undefined),0,18,0,60,0,66,0,
O=C(Nc1ccccc1)c1ccc2nc(-c3ccco3)c(-c3ccco3)nc2c1,47,22,24,59,38,0,0,ABHD4 confirm=0
O=[N+]([O-])c1ccccc1-c1ccc(C(=S)N2CCCCC2)o1,0,0,0,0,0,-,-,
COC(=O)COc1ccc(NC(=O)C(c2ccccc2)c2ccccc2)cc1,0,0,0,0,0,-,-,
N#C/C(=C\c1ccc(O)c(O)c1)C(=O)Nc1cccc2ncccc12,0,29,72,52,0,39,0,BSA probe FL=0;TCR-CD3 conf=60
Cc1cc(O)ccc1N=Cc1c(C(F)(F)F)[nH][nH]c1=O,109,73,84,104,25,0,0,BSA probe FL=30;TCR-CD3 conf=0;ABHD4 confirm=0
Cc1ccc(S(=O)(=O)N(C)CC(=O)N2CCN(C(=O)c3ccco3)CC2)cc1,0,0,0,0,0,-,-,
CN1C(=O)CC(N2CCC(c3nc4ccccc4[nH]3)CC2)C1=O (centres undefined),0,0,0,0,0,-,-,
O=C1C=C(O)c2c(O)cc(O)c(O)c2C1=O,84,51,63,78,47,56,0,BSA probe FL=0;TCR-CD3 conf=64;ABHD4 confirm=57

# Screening data (PubChem)
